Runt-CBFb FRET: Runt domain-CBFb interaction inhibition. Q01196+Q13951. Cerulean-Runt/Venus-CBFb FRET ratio 530/480, 1 h. inhibition, % at 20 µM. actives 0.46% (n = 220,000);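 active = inhibition over about 50% at 20 µM in the single-dose screen, limit read from the data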;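 also: 0% = DMSO wells and 100% = excess unlabeled CBFb competitor control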
Target sequence (Q01196 whole entry, looked up, the tested form may be a part): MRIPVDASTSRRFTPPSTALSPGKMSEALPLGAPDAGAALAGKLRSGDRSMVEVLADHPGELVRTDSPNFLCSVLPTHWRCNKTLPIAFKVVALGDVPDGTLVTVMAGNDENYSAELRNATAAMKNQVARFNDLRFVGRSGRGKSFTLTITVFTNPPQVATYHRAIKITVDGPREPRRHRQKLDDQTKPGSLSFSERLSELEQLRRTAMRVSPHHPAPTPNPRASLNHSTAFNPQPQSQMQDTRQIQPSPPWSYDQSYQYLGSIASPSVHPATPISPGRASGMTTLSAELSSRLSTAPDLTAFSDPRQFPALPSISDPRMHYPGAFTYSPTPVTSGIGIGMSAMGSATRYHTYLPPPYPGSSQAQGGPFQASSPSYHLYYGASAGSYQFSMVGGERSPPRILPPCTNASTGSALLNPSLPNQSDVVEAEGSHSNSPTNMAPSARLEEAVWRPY
Target sequence (Q13951 whole entry, looked up, the tested form may be a part): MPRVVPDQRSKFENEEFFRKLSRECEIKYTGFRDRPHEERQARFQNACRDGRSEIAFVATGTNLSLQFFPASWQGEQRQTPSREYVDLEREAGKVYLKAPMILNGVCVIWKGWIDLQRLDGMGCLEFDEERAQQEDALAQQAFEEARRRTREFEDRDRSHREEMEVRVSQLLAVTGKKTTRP
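test system = Cerulean-tagged RUNX1 Runt domain (FRET donor) fusion protein | reagent = Venus-CBFb binding partner, 100 nM | incubation = protein complex preformed 1 h, compound exposure 1 h, room temperature, dark | detection = FRET fluorescence | read-out basis = loss of energy transfer signal | controls = 5 µM unlabeled CBFb as full-inhibition high control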
Runt-SMMHC FRET: Runt domain-CBFb-SMMHC interaction inhibition. Cerulean-Runt/Venus-CBFb-SMMHC FRET ratio 530/480, 1 h. inhibition, % at 20 µM. actives 0.74% (n = 220,000). AID 1434;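 active = mean inhibition across duplicate retests at 20 µM reaching about 50%, limit read from the data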;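 also: 0% = DMSO wells and 100% = wells with excess untagged CBFb-SMMHC; inhibitors lower the FRET ratio by blocking Runt binding to CBFb-SMMHC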
p-CIP stab down: lowers stability of the mouse p/CIP coactivator protein. actives 0.01% (n = 290,000). F442A p/CIP-EGFP cells, EGFP fluorescence, 16 h. decrease of EGFP signal, % at 10 µM. Q05BA5;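 active = EGFP signal decrease of at least 30% at 10 µM or well 3 SD below plate mean, unless failing retest; inactive = the rest, including hits failing retest or dose response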
Hck-Nef inh: blocks Nef-activated human Hck kinase; Recombinant Hck-YEEI plus Nef, Z-Lyte FRET kinase assay; inhibition, % at 20 µM; actives 0.68% (n = 220,000); AID 463187;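 active = Hck-Nef kinase inhibition above about 50%, limit read from the data; inactive = inhibition below that limit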;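 also: 0% = DMSO with Hck plus Nef and 100% = Hck alone without Nef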
Pemphigus Ab inh: inhibitors of pemphigus antibody binding to human desmoglein-3. DSG3-coupled beads, scFv-anti-DSG3-GFP binding, flow cytometry; hits give low values. binding (percent of control), % at 10 µM. actives 0.48% (n = 310,000);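 active = binding more than 3 SD below its plate's average and above zero; inconclusive = below that plate limit but binding exactly zero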;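 also: hits lower antibody fragment binding to DSG3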
RanGTP-Impb inh: inhibitors of RanGTP-importin-beta interaction, primary screen, biochemical, FRET, CFP-Ran, YFP-importin-beta, homogeneous; cell-free CFP-Ran/YFP-importin-beta FRET ratio; actives 1.1% (n = 300,000); inhibition, % (no concentration beside the values);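 active = more than half of the replicate wells show a fall in the fluorescence ratio signal beyond about 16%, limit read from the data, passing the limit was not always enough; inconclusive = exactly half of the replicate wells pass the set limit; inactive = fewer than half of replicates pass the limit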;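 also: 0% = DMSO wells and 100% = Ran loaded with GDP instead of GTP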
Numbers without * were called inactive; ? = inconclusive; · = no result given. An excerpt weighted towards active compounds, which were near 2.1% of everything screened.

SMILES	Runt-CBFb FRET	Runt-SMMHC FRET	p-CIP stab down	Hck-Nef inh	Pemphigus Ab inh	RanGTP-Impb inh
COc1cc(/C=C(\C#N)C(=O)NCc2cccs2)ccc1O	23	58*	-11	-2	109	4
O=C1CC(C(=O)Nc2ccc(F)cc2)n2cnnc2N1 (configuration not stated)	-1	-1	2	20	2.4*	5
Cc1ccsc1C(=O)OCC(=O)NCc1ccc2c(c1)OCO2	-1	-3	1	0	52*	-1
COC(=O)C1=C(C(=O)OC)[C@@H]2N(C)c3ccc(OC)cc3[C@@]23C[C@@H](C(=O)OC)N(C(=O)COCc2ccccc2)C3=N1	·	·	·	·	·	-3
CN(C)/C=C/c1c([N+](=O)[O-])c2ccc(O)cc2n1-c1ccccc1	7	4	-1	104*	78	1
CCOCCCNC(=O)c1ccc(OC2CCN(C(C)=O)CC2)c(OC)c1	·	·	-8	·	109	-2
COc1ccc2nc(SCC(=O)N3CCN(c4ccccc4F)CC3)c(C#N)cc2c1	·	·	·	6	·	·
O=C(CC1S/C(=N\S(=O)(=O)c2ccc(F)cc2)N(c2ccccc2)C1=O)Nc1ccccc1 (configuration not stated)	-1	-2	-3	3	79*	0
Cc1ccc2nc(/C(C#N)=C/c3ccc(O)c(O)c3)[nH]c2c1	·	·	-125	·	124	28*
COc1ccc(NC(=O)c2ccc(-c3ccc(OC)cc3)s2)cc1	1	2	-4	17	55*	1
O=C1NN(c2ccccc2)C(=O)/C1=C/c1ccc(-c2ccc(C(=O)O)cc2)o1	·	·	4	·	97	5
COc1ccc(Cl)cc1NC(=O)CN1CCC(n2nnc3cc(C)ccc32)CC1	-2	2	-27	-1	102	-3
COc1ccc(Cn2c(O)c(/C=N/NC(=O)c3cccnc3)c3ccccc3c2=O)cc1	21	86*	-6	-12	100	10
O=C(O)c1ccccc1SCc1csc(-c2ccccc2)n1	·	·	-11	·	98	27*
c1ccc(CSc2ccc(-c3ccco3)nn2)cc1	41	34	-2	0	127	1
Cc1ccc2sc(NC(=O)CSc3nc(C)cc(C)c3C#N)nc2c1	12	56*	-8	1	105	8
Cc1ccc(S(=O)(=O)N2CCN(C(=O)CN3C(=O)c4ccc([N+](=O)[O-])cc4C3=O)CC2)c(C)c1	·	·	·	·	102	2
CCCCN(CCO)c1ncnc2sc(-c3ccccc3)cc12	·	·	-15	·	105	2
Clc1ccc(CSc2ccc(-c3ccccn3)nn2)cc1	-4	2	7	16	13*	4
O=C(CN1CCOc2ccccc21)NCc1ccco1	4	-1	-6	2	107	?
Cc1cccc(S(=O)(=O)N(C)C[C@@H]2OCc3cnnn3CCCC(=O)N([C@@H](C)CO)C[C@@H]2C)c1	·	·	·	·	106	·
COc1cc(/C=C/C(=O)OCC(=O)NC2CCCCCCC2)ccc1O	·	·	·	·	114	·
CCOC(=O)N1CCC(NC(=O)c2cccn3c(=O)c4cc(Br)ccc4nc23)CC1	-12	-33	40*	6	104	6
N#Cc1c2c(c(NCCCN3CCOCC3)n3c1nc1ccccc13)CCC2	12	37	-19	61*	102	-3
CC(C)(C)NC(=O)Cc1ccc(S(=O)(=O)N2CCCC2)s1	2	-5	3	16	75*	1
SMILES	Runt-CBFb FRET	Runt-SMMHC FRET	p-CIP stab down	Hck-Nef inh	Pemphigus Ab inh	RanGTP-Impb inh
CCn1c(C(C#N)/C(=N\S(=O)(=O)c2cccs2)c2ccccc2)nc2ccccc21 (configuration not stated)	2	-2	4	-1	74*	6
COC(=O)/C(C#N)=C/c1c(N2CCN(C)CC2)nc2ccccn2c1=O	·	·	-3	·	126	107*
Cc1cc(N2CCOCC2)nc2ccc(NC(=S)N3CCN(c4ccccc4)CC3)cc12	0	-2	4	15	1.0*	-2
NC(=O)c1ccsc1NC(=O)COC(=O)c1ccccn1	·	·	·	·	95	·
O=C(Nc1ccnn1C1CCN(Cc2ccccc2)CC1)C1CCCC1	·	·	9	·	112	-1
Cc1nc2c(c(=O)n1CCC1=CCCCC1)c1nc3ccccc3nc1n2/N=C/c1ccco1	0	0	-6	18	95	1
COc1ccc2[nH]c3c(c2c1)CCN1C(=O)C(CC(=O)NCCC2=CCCCC2)C[C@H](C(=O)N2CCCCC2)[C@@]31C (some centres not stated)	·	·	·	·	101	·
C=CCn1c(SCC(=O)N2CCN(c3ccccc3)CC2)nc2c([nH]c3ccccc32)c1=O	·	·	-10	·	91*	·
COc1ccc(-c2nnc(S/C(=C/c3ccc(Cl)cc3)C(=O)O)o2)cc1	3	-4	0	25	99	?
Cc1cccc(NC(=O)CSc2nc(=O)n(CCCN3CCOCC3)c3c2CCCC3)c1	·	·	·	·	99	2
CCCCN(C(=O)C1CCCC1)c1c(N)n(CCC)c(=O)[nH]c1=O	·	·	·	·	104	·
Cc1ccc(S(=O)(=O)N2CCN(C(=O)COC(=O)CSc3ccccc3)CC2)c(C)c1	·	·	·	·	106	5
O=c1sc2ccccc2c(=O)n1Cc1ccccc1F	0	-4	19	23	100	-5
C/C(CC(=O)Nc1cccc(Br)c1)=N\NC(=O)c1ccc(O)cc1O	·	·	-27	·	91	?
CCc1c(C)c2cc(Cl)c(O)c(CN3CCCC3)c2oc1=O	·	·	-3	·	104	?
CC1(C)Cc2cccc(OCC(=O)OCC(=O)Nc3ccc(S(N)(=O)=O)cc3)c2O1	·	·	·	·	104	·
Cc1ccccc1OCC(=O)Nc1nnc(COc2ccccc2)s1	·	·	-6	·	102	-1
O=C(c1ccc(Cl)cc1[N+](=O)[O-])N(Cc1ccccc1)Cc1ccccc1	-1	0	2	2	·	0
CCc1ccc(C2=CC(c3cc(Br)ccc3F)n3ncnc3N2)cc1 (configuration not stated)	-1	75*	-8	0	93	·
Cn1c2ccccc2c(=O)c2ccc(C#CC3(O)CCCCC3)cc21	·	·	-8	·	101	165*
COCc1ccc(C(=O)N2CCCC(C(=O)c3ccc(SC)cc3)C2)s1 (configuration not stated)	·	·	-11	·	97	3
Cc1cc(=O)oc2cc(OC(C)C(=O)O)c(Cl)cc12 (configuration not stated)	0	47	-7	1	101	-2
CCNc1nc(SCC(=O)OC)nc(N(C)C)n1	-1	4	-8	27	104	3
CCN(C(=O)Cc1ccccc1OC)c1nnc(-c2ccncc2)s1	·	3	-6	-1	100	0

From PubChem BioAssay
